Source: ChEMBL document CHEMBL1165941, “Design and synthesis of 2,4-disubstituted polyhydroquinolines as prospective antihyperglycemic and lipid modulating agents” (Bioorg Med Chem, 2010)
The source made the active and inactive calls. The rule behind the calls is not given here.

What was measured:
[1] = Inhibition of alpha-glucosidase at 100 uM after 3 mins
Method in brief: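 α-Glucosidase (0.1 mg/mL, purified) was assayed in 67 mM sodium phosphate pH 6.8 with 1.0 mg/mL glutathione. The reaction was started with 3.0 mg/mL pNPG and followed at 405 nm every 30 s for 3 min.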

[2] = target: T1, Tyrosine-protein phosphatase non-receptor type 1 (Homo sapiens) (UniProt P18031); test: Inhibition of PTP1B assessed as p-nitrophenolate ion production at 100 uM pretreated for 10 mins measured after 30 mins
T1 sequence (whole entry): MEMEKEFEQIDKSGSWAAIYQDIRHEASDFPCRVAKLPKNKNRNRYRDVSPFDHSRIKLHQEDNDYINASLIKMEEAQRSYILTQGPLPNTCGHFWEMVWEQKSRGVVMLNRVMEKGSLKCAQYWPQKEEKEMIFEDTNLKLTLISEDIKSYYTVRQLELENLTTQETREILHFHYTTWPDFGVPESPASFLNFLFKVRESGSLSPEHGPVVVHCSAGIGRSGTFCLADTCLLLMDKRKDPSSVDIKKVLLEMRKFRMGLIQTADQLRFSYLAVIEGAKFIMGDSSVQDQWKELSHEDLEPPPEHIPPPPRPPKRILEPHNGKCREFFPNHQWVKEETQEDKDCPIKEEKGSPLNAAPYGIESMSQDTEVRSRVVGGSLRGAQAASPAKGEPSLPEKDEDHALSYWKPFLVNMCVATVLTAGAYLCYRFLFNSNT
Method in brief: (§1)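 PTP1B was preincubated 10 min with compound, with and without 0.01% Triton X-100. Substrate was 10 mM pNPP in 50 mM HEPES pH 7.0 with 1 mM DTT and 2 mM EDTA. After 30 min at 37 °C the reaction was stopped with 0.1 N NaOH and A410 was read. Product was calculated with ε 1.78×10⁴ M⁻¹cm⁻¹. Sodium orthovanadate served as standard. IC50 came from dose–response curves.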

[3] = target: Dipeptidyl peptidase 4 (Homo sapiens) (UniProt P27487); test: Inhibition of DPP4 at 100 uM after 15 mins by spectrofluorimeter
Chain of Dipeptidyl peptidase 4 (Homo sapiens) (P27487 whole entry, looked up): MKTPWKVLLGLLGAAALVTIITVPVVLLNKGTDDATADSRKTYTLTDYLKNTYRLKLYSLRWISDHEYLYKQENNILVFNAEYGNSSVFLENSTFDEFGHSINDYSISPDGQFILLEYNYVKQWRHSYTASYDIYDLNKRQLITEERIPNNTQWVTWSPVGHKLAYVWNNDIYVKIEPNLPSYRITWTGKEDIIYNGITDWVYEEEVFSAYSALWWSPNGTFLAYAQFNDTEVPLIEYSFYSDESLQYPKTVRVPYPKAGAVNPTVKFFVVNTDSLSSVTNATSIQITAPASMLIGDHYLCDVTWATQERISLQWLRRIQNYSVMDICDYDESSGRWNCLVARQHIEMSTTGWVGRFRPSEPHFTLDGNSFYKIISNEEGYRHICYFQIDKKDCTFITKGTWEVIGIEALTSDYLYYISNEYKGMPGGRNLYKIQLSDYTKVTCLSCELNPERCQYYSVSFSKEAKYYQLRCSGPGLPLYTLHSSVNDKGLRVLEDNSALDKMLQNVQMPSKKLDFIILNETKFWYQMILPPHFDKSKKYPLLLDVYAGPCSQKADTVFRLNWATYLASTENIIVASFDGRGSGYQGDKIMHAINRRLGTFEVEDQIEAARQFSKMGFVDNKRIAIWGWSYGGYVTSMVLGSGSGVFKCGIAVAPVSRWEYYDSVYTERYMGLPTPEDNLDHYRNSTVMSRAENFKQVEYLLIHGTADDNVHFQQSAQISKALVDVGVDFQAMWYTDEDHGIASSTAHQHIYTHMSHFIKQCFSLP
Method in brief: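 DPP-IV activity was measured at 37 °C as Gly-Pro-AMC (30 µM) cleavage in Tris–HCl pH 7.4 with test compound. Fluorescence was read at excitation 355 nm and emission 460 nm. The initial rate was taken over the first 15 min.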

[4] = target: T2, Glucose-6-phosphatase catalytic subunit 1 (Homo sapiens) (UniProt P35575); test: Inhibition of glucose-6-phosphatase assessed as inositol phosphate release at 100 uM after 30 mins; conditions: in the assay text read “inorganic phosphate” for “inositol phosphate”
T2 sequence (whole entry): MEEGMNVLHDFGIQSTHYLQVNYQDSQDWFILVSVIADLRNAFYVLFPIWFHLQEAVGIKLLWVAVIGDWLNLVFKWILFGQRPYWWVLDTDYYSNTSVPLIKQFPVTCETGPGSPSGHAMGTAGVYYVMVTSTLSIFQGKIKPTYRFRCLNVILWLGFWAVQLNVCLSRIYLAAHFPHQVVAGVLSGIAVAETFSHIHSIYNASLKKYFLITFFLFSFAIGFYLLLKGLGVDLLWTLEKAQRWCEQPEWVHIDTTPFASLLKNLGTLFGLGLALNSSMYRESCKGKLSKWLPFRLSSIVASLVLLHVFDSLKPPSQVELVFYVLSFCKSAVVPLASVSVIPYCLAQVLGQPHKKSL
Method in brief: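 Glucose-6-phosphatase was assayed in 0.3 M citrate pH 6.0 with 28 mM EDTA, 14 mM NaF, 200 mM glucose-6-phosphate and enzyme protein. After 30 min at 37 °C the reaction was stopped with 10% TCA. Activity was expressed as µmol Pi released per min per mg protein.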

[5] = tested on: Rattus norvegicus; test: Antihyperglycemic activity in Charles Foster-Wistar albino rat sucrose loaded model assessed as decrease of blood glucose level at 100 mg/kg, po administered 30 mins before glucose challenge measured up to 120 mins by glucometer; type: functional; conditions: in the assay text read “Sprague-Dawley” for “Charles Foster-Wistar”
Method in brief: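 Sprague–Dawley male rats with blood glucose 60–80 mg/dl, 5–6 per group, received 100 mg/kg orally as a suspension in 1.0% gum acacia; controls received vehicle. Sucrose 10.0 g/kg was given orally 30 min later. Glucose was read by glucometer at 30, 60, 90 and 120 min. Food was withheld. Percent activity came from AUC versus control.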

[6] = Inhibition of glycogen phosphorylase assessed as […] phosphate release at 100 uM after 30 mins
Method in brief: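 Glycogen phosphorylase was incubated with glycogen, glucose-1-phosphate, NaF and 5′-AMP for 30 min at 37 °C. The reaction was stopped with 10% TCA and 0.1 M sodium acetate. Samples were held overnight at 4 °C, then released Pi was measured.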

[7] = target: T3, Tyrosine-protein phosphatase non-receptor type 1 (Homo sapiens, UniProt P18031); test: Inhibition of PTP1B assessed as p-nitrophenolate ion production pretreated for 10 mins measured after 30 mins; method in brief: as §1
T3 sequence (P18031 whole entry): T1 sequence (whole entry)

[8] = tested on: Rattus norvegicus; test: Antihyperglycemic activity in Sprague-Dawley albino rat streptozotocin-induced beta-cell damaged diabetic model assessed as decrease of blood glucose level at 100 mg/kg, po administered 30 mins before glucose challenge measured after 24 hrs by glucometer; type: functional; design: scale not given: the % may be the effect or the level left
Method in brief: (§2)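 Rats were made diabetic with streptozotocin 60 mg/kg ip in 100 mM citrate pH 4.5 after an overnight fast. Animals with glucose 144–270 mg/dl at 48 h were used, 5–6 per group. Compounds were given 100 mg/kg orally in 1.0% gum acacia. Sucrose 2.5 g/kg followed 30 min later. Glucose was read by glucostrips up to 300 min and at 24 h. Non-responders were excluded. Percent activity came from AUC versus control.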

[9] = tested on: Rattus norvegicus; test: Antihyperglycemic activity in Sprague-Dawley albino rat streptozotocin-induced beta-cell damaged diabetic model assessed as decrease of blood glucose level at 100 mg/kg, po administered 30 mins before glucose challenge measured after 5 hrs by glucometer; type: functional; design: scale not given: the % may be the effect or the level left; method in brief: as §2

Molecule	inhibition [1]	inhibition [2] [%]	inhibition [3]	inhibition [4]	Activity ([5]; Sprague-Dawley albino)	inhibition [6]	Activity [5] [%]	IC50 [7] [µM]	Activity [8] [%]	Activity [9] [%]
CCOC(=O)C1(O)CC(c2ccc(Cl)cc2)C2=C(CC(C)(C)CC2=O)O1 (stereo unspecified)	inactive	16.5	inactive	inactive	inactive	7.6%				
CC1(C)CC(=O)C2=C(C1)NC(c1ccccc1)=CC2c1ccc([N+](=O)[O-])cc1 (stereo unspecified)	22.4%	84.7	inactive	inactive		inactive	14.1	6.1		
CCOC(=O)C1=CC(c2ccc(OC)cc2)C2=C(CC(C)(C)CC2=O)N1 (stereo unspecified)	inactive	66.7	16.5%	23.8%		40.4%	12.9			
CCOC(=O)C1(O)CC(c2ccccc2)C2=C(CC(C)(C)CC2=O)O1 (stereo unspecified)	inactive	21.3	inactive	inactive	inactive	inactive				
COc1ccc(C2C=C(c3ccccc3)NC3=C2C(=O)CCC3)cc1 (stereo unspecified)	7.3%	56.8	inactive	17.3%		13.8%	29.6		19.4	17.5
CC1(C)CC(=O)c2c(-c3ccc(F)cc3)cc(-c3ccccc3)nc2C1	inactive	7.9	13.1%	11.1%	inactive	20.3%				
O=C1CCCC2=C1C(c1ccccc1)C=C(c1ccccc1)N2 (stereo unspecified)	inactive	51.2	inactive	inactive		21.8%	19.7		13.8	15.1
CCOC(=O)C1(O)CC(c2ccc(OC)cc2)C2=C(CC(C)(C)CC2=O)O1 (stereo unspecified)	inactive	13.6	inactive	inactive	inactive	inactive				
CCOC(=O)C1=CC(c2ccccc2)C2=C(CC(C)(C)CC2=O)N1 (stereo unspecified)	inactive	43.3	inactive	inactive		49.5%	16.6		11.3	7.1
CCOC(=O)C1=CC(c2ccc(Cl)cc2)C2=C(CC(C)(C)CC2=O)N1 (stereo unspecified)	inactive	53.8	12.5%	11.3%		56.7%	11.4			
CC1(C)CC(=O)C2=C(C1)NC(c1ccccc1)=CC2c1ccco1 (stereo unspecified)	inactive	82.5	18.6%	11.4%		18.9%	14.6	7.7		
CC1(C)CC(=O)C2=C(C1)NC(c1ccccc1)=CC2c1c[nH]c2ccccc12 (stereo unspecified)	inactive	54.5	inactive	26.7%		39.7%	17.3		13.2	8.1
COc1ccc(C2=CC(c3ccccc3)C3=C(CC(C)(C)CC3=O)N2)cc1 (stereo unspecified)	22.4%	53.4	inactive	8.34%		18.4%	17.3		11.7	11.9
Cc1ccc(C2=CC(c3ccccc3)C3=C(CCCC3=O)N2)cc1 (stereo unspecified)	8.3%	33.3	18.8%	27.7%		inactive	13.4			
CCOC(=O)C1(O)CC(c2ccc(Br)cc2)C2=C(CC(C)(C)CC2=O)O1 (stereo unspecified)	inactive	4.7	inactive	inactive	inactive	12.3%				
CCOC(=O)C1=CC(c2ccc(F)cc2)C2=C(CC(C)(C)CC2=O)N1 (stereo unspecified)	15.8%	87.2	9.8%	inactive		61.2%	35.9	4.7	23.4	24.8
COc1ccc(C2C=C(c3ccccc3)NC3=C2C(=O)CC(C)(C)C3)cc1 (stereo unspecified)	inactive	71.8	8.6%	inactive		inactive	17.8	14.5	10.9	8.8
COc1ccc(Cl)cc1C(=O)NCCc1ccc(S(=O)(=O)NC(=O)NC2CCCCC2)cc1 [GLYBURIDE]							32.5		28.4	25.6
CCOC(=O)C1=CC(c2ccc(Br)cc2)C2=C(CC(C)(C)CC2=O)N1 (stereo unspecified)	inactive	65.6	inactive	inactive		49.3%	11.4	16.6		
CN(C)C(=N)NC(=N)N [METFORMIN]							13.5		20.2	18
SODIUM ORTHOVANAD			57.8%							
COc1ccc(-c2cc(-c3ccccc3)nc3c2C(=O)CC(C)(C)C3)cc1	inactive	9.1	22%	inactive	inactive	31.1%				
Cc1ccc(C2=CC(c3ccccc3)C3=C(CC(C)(C)CC3=O)N2)cc1 (stereo unspecified)	inactive	62.3	inactive	inactive		31.7%	11.4	19.6		
CC1(C)CC(=O)c2c(-c3ccc(Cl)cc3)cc(-c3ccccc3)nc2C1	inactive	18.6	29.4%	11.3%	inactive	13.8%				
CC1(C)CC(=O)C2=C(C1)NC(C(=O)O)=CC2c1ccc(F)cc1 (stereo unspecified)	1.4%	27	inactive	16.8%		46.6%	38.7		23.6	27.8
